High-throughput results as filed in PubChem BioAssay.
ATG4B inhibitor = ATG4B protease inhibitors, primary screen, biochemical, fluorescence, uHTS. Cysteine protease ATG4B (Homo sapiens), Q9Y4P1. ATG4B cleavage of LC3-PLA2, NBD-HPC fluorescence, 1 h. inhibition, % at 8.33 µM. actives 0.51% (n = 340,000); in the data active means inhibition above about 40%
IMP-1 inh = IMP-1 metallo-beta-lactamase inhibitors, primary screen, biochemical, epi-absorbance readout, Pseudomonas aeruginosa enzyme; metallo-beta-lactamase IMP-1 (Pseudomonas aeruginosa); inhibition, % at 5.6 µM; purified IMP-1, nitrocefin hydrolysis, epi-absorbance fluorescence; actives 0.45% (n = 290,000);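 active means inhibition above the mean plus 3 SD of all compounds in the same screening run, cut at about 4.5% in these data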;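 further: 0% = IMP-1 with DMSO and 100% = DMSO wells lacking enzyme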
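Assay system: purified IMP-1; Quantity: IMP-1 0.2 nM before substrate addition; Medium: HEPES buffer pH 7.1 with ZnSO4 and Brij 35; Incubation: 15 min enzyme–compound preincubation, then 25 min nitrocefin reaction, 25 °C; Signal: fluorescence quenching readout, ex 480/em 530 nm; Controls: DMSO with and without IMP-1; Repeats: singlicate testing.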
PvdQ inh = P. aeruginosa PvdQ acylase inhibitors, primary screen, biochemical, fluorescence, plate reader and imaging, single point. PvdQ acylase [Pseudomonas aeruginosa LESB58]. purified PvdQ acylase. inhibition, % at 10 µM. actives 0.063% (n = 340,000). AID 488965, 2010; in the data active means inhibition above about 30%, passing the limit was not always enough;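 further: 0% = vehicle neutral wells and 100% = reference inhibitor wells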
MIN6 prolif-1 = inducers of MIN6 beta-cell proliferation, primary screen, ATP luminescence, uHTS. MIN6 cells proliferation, ATPlite luminescence, 48 h; cells starved in 0.2% serum; 100% = growth in 10% serum. proliferation, % at 10 µM. actives 0.29% (n = 330,000);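 active means compounds whose signal lies at least 3.5 SD above the mean of all wells on their plate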;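 further: 0% = DMSO-treated cells in low-serum medium and 100% = 10% serum control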
HKDC1 inhibitor = HKDC1 hexokinase inhibitors, primary screen, biochemical, fluorescence, uHTS | AID 493160, 2011 | inhibition, % at 20 µM | actives 0.16% (n = 340,000) | recombinant HKDC1, G6PDH/diaphorase resazurin coupled fluorescence;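 active means inhibition above about 35% when tested at 20 µM, limit read from the data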;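 further: plate controls were DMSO wells with enzyme for no effect and DMSO wells lacking enzyme for full effect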
Target sequence (Q2TB90 whole entry, looked up): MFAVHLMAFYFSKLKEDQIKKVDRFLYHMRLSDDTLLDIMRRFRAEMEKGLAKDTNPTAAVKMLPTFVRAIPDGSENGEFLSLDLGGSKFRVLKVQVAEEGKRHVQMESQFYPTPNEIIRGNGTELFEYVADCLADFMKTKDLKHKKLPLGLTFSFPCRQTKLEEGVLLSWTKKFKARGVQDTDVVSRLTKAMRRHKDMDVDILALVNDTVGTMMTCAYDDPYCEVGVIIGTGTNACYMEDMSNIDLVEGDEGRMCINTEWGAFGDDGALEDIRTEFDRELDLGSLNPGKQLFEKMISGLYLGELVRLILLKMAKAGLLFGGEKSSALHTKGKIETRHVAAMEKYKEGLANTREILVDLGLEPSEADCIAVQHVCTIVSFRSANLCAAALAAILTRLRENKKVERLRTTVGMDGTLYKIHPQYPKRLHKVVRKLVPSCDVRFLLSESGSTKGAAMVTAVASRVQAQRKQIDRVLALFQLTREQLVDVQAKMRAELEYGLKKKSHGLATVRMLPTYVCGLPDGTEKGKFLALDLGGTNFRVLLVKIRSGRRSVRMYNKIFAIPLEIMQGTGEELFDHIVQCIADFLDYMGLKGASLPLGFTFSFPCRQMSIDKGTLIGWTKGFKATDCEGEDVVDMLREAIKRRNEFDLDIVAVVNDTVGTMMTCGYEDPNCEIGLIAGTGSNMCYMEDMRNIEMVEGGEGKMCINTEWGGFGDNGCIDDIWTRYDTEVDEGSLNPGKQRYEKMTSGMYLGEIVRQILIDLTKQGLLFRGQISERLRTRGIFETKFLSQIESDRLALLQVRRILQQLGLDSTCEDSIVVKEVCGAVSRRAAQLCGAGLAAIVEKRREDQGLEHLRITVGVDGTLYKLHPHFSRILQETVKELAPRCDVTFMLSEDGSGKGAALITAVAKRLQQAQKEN
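System: Recombinant HKDC1 hexokinase | Amount: HKDC1 at 5 µg/mL | Reagent: Glucose with 1 mM ATP | Doses: Single 20 µM dose | Incubation: Reaction time 90 min, room temperature, protected from light | Signal: Coupled resazurin fluorescence, excitation 525 nm, emission 613 nm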
VIM-2 inh = VIM-2 metallo-beta-lactamase inhibitors, primary screen, biochemical, epi-absorbance readout, Pseudomonas aeruginosa enzyme; purified VIM-2, nitrocefin hydrolysis, epi-absorbance fluorescence; AID 1527, 2009; inhibition, % at 5.6 µM; actives 0.89% (n = 290,000);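 active means inhibition above the mean of all tested compounds plus 3 SD, cutoff set per screening run, cut at about 7.5% in these data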;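 further: red hydrolysis product quenches plate fluorescence so inhibitors raise well fluorescence; 0% = enzyme with DMSO and 100% = DMSO without enzyme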
MIN6 prolif-2 = inducers of beta-cell proliferation in MIN6, confirmation, MIN6 cells, mouse | AID 463095, 2010 | proliferation increase, % at 50 µM | ATPlite luminescence, 48 h; cells kept in 0.2% serum; scaled between 0.2% and 10% serum | shares compounds with MIN6 prolif-1 | 920 tested, under 10 active;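 active means proliferation increase above 40% at any of the four tested concentrations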
Numbers without * were called inactive; · = no result given; ! = not confirmed by another sample. The list is not random: actives were taken first. Their share in the collection is about 2%.

SMILES	ATG4B inhibitor	IMP-1 inh	PvdQ inh	MIN6 prolif-1	HKDC1 inhibitor	VIM-2 inh	MIN6 prolif-2
Cc1ccccc1CN1CCN(C2CCC2)CC1CCO (stereo not drawn)	-2.4	-3.8	-12.4	-2.9	-6.8	-1.1	·
Fc1cccc(Cl)c1-c1nnc2ccc3ccccc3n12	5.3	-2.8	-2.4	-3.8	1.8	-0.6	·
C/C(Sc1nnc(Cc2ccccc2)o1)=C(/O)c1ccccc1	13.9	-2.4	-5.5	-2.6	-3.8	-1.5	·
CC1=C(C(=O)OCC2CCCO2)C(c2coc3ccccc3c2=O)C2=C(CCCC2=O)N1 (stereo not drawn)	3.1	-2.1	-6.9	-2.1	-8.6	-1.8	·
COCCCn1c(C(=O)NC2CCCCC2C)cc2c(=O)n3cccc(C)c3nc21 (stereo not drawn)	2.2	-2.0	-0.9	4.9*	0.4	1.9	-6.3
Brc1nnc2n1-c1ccccc1Sc1ccccc1-2	-3.2	-4.6	-4.6	5.6*	-1.4	-2.7	-6.0
O=[N+]([O-])c1ccc(-c2cn3c(n2)CCC3)cc1	1.4	-2.1	9.8	-1.4	-3.4	-0.7	·
CCOC(=O)CSc1nc2cc(C(=O)NCC3CCCO3)ccc2c(=O)n1Cc1ccco1 (stereo not drawn)	-6.4	1.2	-8.3	-2.1	-3.0	-0.2	·
CC(C)n1c(N2CCN(C(=O)NCc3ccccc3)CC2)nc2ccccc21	1.1	-2.9	-5.4	8.4*	-4.9	-2.8	-2.8
Cc1cc(C)nc(-n2nc(C)cc2NC(=O)CN2CCC(C)CC2)n1	0.2	-1.2	4.3	4.9*	3.9	9.0*	-6.4
CC(C)Sc1nc2c(cnn2-c2ccc(Cl)cc2)c(=O)[nH]1	-2.9	-1.4	10.6	10.8*	-2.7	-3.1	-2.2
CC1Cc2nc(SCC(=O)N3CCN(c4ccccc4)CC3)n(CCc3ccccc3)c(=O)c2S1 (stereo not drawn)	9.6	-3.2	-0.2	-5.1	0.7	-1.6	·
CCOC(=O)c1c(C)[nH]c(C)c1C(=O)COC(=O)c1c(OC)cccc1OC	-6.0	-0.7	12.1	2.1	-3.0	-2.5	·
Cc1cc(C)c(C)c(S(=O)(=O)N2CCN(C(=O)CNC(=O)c3ccco3)CC2)c1C	-3.8	·	6.6	3.0	1.6	·	·
O=C(Cc1ccc(-c2ccccc2)cc1)Nc1ccccc1	0.3	1.7	-7.7	6.0*	-2.0	-0.5	-1.1
NC(=O)c1[nH]cnc1N	4.8	-4.9	-10.1	12.2*!	-2.3	-2.2	-1.4
COc1ccc(-c2csc3ncnc(N4CCN(C(=O)c5ccco5)CC4)c23)cc1	13.3	·	-13.3	10.8*	1.6	·	-5.3
CCOC(=O)Cn1c(=O)n(Cc2ccco2)c(=O)c2ccc(C(=O)NC3CCCC3)cc21	-0.2	-2.3	-11.7	12.5*	-3.5	-0.4	-1.0
O=C(NCCCl)Nc1cccnc1Cl	-6.0	-3.6	-6.6	1.4	-8.3	0.0	·
COc1ccc(C(=O)OC(C)C(=O)NCC2CCCCC2)cc1S(=O)(=O)N1CCOCC1 (stereo not drawn)	-18.1	·	-13.8	-3.1	-3.4	·	·
O=C1NC(=O)/C(=C\c2ccc(OCc3ccccc3)cc2)S1	8.0	-3.8	-6.1	-3.9	11.3	-3.6	·
COc1nc(N(C)C)nc(N(C#N)S(=O)(=O)c2ccc(C)cc2)n1	5.3	0.1	-0.9	5.8*	-1.2	1.2	0.9
CC(=O)c1cc2c(cc1F)C(C)(C)CCC2(C)C	-8.1	·	-5.0	·	6.4	·	·
O=C(c1cccc([N+](=O)[O-])c1)N1CCCC(C(=O)N2CCc3ccccc3C2)C1 (stereo not drawn)	-4.9	0.9	-14.1	6.0*	-2.0	0.0	-0.5
COc1cccc(-c2nn(C)c3sc(C(=O)NCc4ccc5c(c4)OCO5)cc23)c1	-14.6	-3.4	-8.4	-3.8	0.2	-1.9	·
SMILES	ATG4B inhibitor	IMP-1 inh	PvdQ inh	MIN6 prolif-1	HKDC1 inhibitor	VIM-2 inh	MIN6 prolif-2
CCOc1ccc(C2=Nc3ccc(Br)cc3C(c3ccc(N4CCOCC4)cc3)=NN2)cc1	-4.1	-2.1	-14.6	0.0	-10.6	0.0	·
COc1ccc(N=C2c3ccccc3-c3ccc([N+](=O)[O-])cc32)cc1	-6.9	·	-8.6	·	4.8	·	·
Cc1ccc2c(c1)/C(=N/OC(=O)c1ccc(F)cc1)CCS2	10.4	-0.8	11.7	0.8	2.6	-3.3	·
CC(=O)N1CCc2ccc([N+](=O)[O-])cc21	1.9	·	-8.3	·	-4.6	·	·
O=C(O)Cc1cn(Cc2ccc(F)cc2)c2ccccc12	14.8	-2.1	11.9	7.4*	9.2	-2.2	-2.9
COc1cc(/C=N/NC(=O)CCOc2ccccc2C)cc(Br)c1O	-2.6	-1.3	-6.0	7.3*	-6.8	-4.1	-4.0
COc1ccc(OC)c(N(CC(=O)NCC2CCCO2)S(=O)(=O)c2ccccc2)c1 (stereo not drawn)	-0.1	-0.9	-8.0	0.4	-7.7	-0.7	·
Cc1ccsc1C(C(=O)NC(C)(C)C)N(Cc1ccco1)C(=O)c1csnn1 (stereo not drawn)	3.9	-2.6	5.1	10.2*	-2.1	-3.1	-0.4
COC(=O)c1ccc(SC)cn1	-1.4	-4.7	-8.9	10.6*	-5.3	-3.0	0.1
O=C1CCCC2=C1C(c1ccc(Br)cc1)c1c([nH]c(=S)[nH]c1=O)N2 (stereo not drawn)	-2.0	1.1	-11.1	-0.1	2.4	-2.8	·
O=C(O)C1C2CCC(C2)C1C(=O)Nc1cccc([N+](=O)[O-])c1 (stereo not drawn)	1.0	-2.6	-9.6	·	-2.1	-1.2	·
Cc1c(NC(=O)C(C)OC(=O)Cc2ccc(F)cc2)c(=O)n(-c2ccccc2)n1C (stereo not drawn)	-11.7	·	2.8	0.8	-4.6	·	·
CCc1nc(N)c(C#N)c(-c2ccco2)c1C	4.7	-2.8	-7.1	7.1*	-7.9	5.0	4.3
Cc1ccccc1CN(C)CC(=O)NC(C)CCc1ccccc1 (stereo not drawn)	2.6	-2.6	1.1	-2.1	-1.6	-2.1	·
CC(=O)C1=C(O)C(=O)N(Cc2ccccc2)C1c1ccc(N(C)C)cc1 (stereo not drawn)	-2.0	-1.0	6.6	6.1*	-6.0	-0.5	0.1
CC(=O)Nc1cccc(-c2cnc(N)c(C(=O)c3cccnc3)n2)c1	-3.1	·	0.6	10.9*	5.0	·	-3.5
O=C(NC1CCCC1)c1cc2c(=O)n3ccccc3nc2s1	2.0	·	-17.2	4.0	0.7	·	·
